NPY Y1 blocker: NPY-Y1 receptor antagonists, primary screen, cell-based; HEK293-CNG Y1 cells, membrane potential fluorescence; NPY at EC95, then isoproterenol; AID 1040, 2008; inhibition, % at 3.6 µM; 200,000 tested, 1% active;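 active means inhibition above the campaign mean inhibition of all tested compounds plus 3 SD, cut at about 20% in these data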;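 further: 0% = DMSO wells given NPY plus isoproterenol and 100% = isoproterenol alone without NPY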
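Material: HEK293 Y1/CNG channel cell line | Also added: NPY (25 nM), isoproterenol (1 µM), Ro 20-1724 (25 µM) | Compound: One concentration, 3.6 µM, in 0.4% DMSO | Schedule: 3 h dye uptake, 1 h room-temperature compound, 45 min post-isoproterenol | Signal: Membrane-potential fluorescent dye readout | Read-out: % inhibition of NPY effect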
NPY-Y1 PAM-ag: NPY-Y1 receptor potentiators or agonists, primary screen, cell-based; Neuropeptide Y receptor type 1 (Homo sapiens), P25929; NPY-Y1 expressing cells, potentiator/agonist activation; activation, % at 3.6 µM; 220,000 tested, 0.37% active; in the data active means activation above about 33%, passing the limit was not always enough;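 further: cells stimulated with NPY at EC10 then isoproterenol at EC100; 0% = low agonist plus stimulus and 100% = saturating agonist plus stimulus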
NPY2 pot ag: NPY-Y2 potentiators or agonists, primary screen, cell-based | Neuropeptide Y receptor type 2 (Homo sapiens), P49146 | cells expressing NPY-Y2, potentiator/agonist read-out | activation, % at 3.6 µM | 220,000 tested, 0.45% active | AID 1359, 2008; in the data active means activation above about 27%;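 further: cells stimulated with NPY near EC25 plus isoproterenol at EC100; 0% = vehicle plus submaximal agonist and 100% = vehicle plus saturating agonist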
Target sequence (P49146 whole entry, looked up): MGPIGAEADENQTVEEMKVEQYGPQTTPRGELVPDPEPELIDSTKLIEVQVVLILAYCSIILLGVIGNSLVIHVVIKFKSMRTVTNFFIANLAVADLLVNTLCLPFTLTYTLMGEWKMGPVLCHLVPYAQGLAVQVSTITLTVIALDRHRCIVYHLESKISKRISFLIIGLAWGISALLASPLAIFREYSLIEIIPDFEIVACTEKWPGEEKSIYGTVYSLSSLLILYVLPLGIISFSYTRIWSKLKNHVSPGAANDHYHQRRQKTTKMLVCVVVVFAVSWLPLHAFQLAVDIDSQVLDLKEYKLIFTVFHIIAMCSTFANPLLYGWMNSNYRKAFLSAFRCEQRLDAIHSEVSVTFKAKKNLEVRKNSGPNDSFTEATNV
NPY-Y2 antag: NPY-Y2 receptor antagonists, primary screen, cell-based. AID 793, 2007. NPY-Y2 expressing cells, antagonist mode. 140,000 tested, 0.99% active. Neuropeptide Y receptor type 2 (Homo sapiens), P49146. inhibition, % at 2.7 µM; in the data active means inhibition above about 17%;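 further: 0% = vehicle with agonist challenge and 100% = reference antagonist with challenge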
NPY-Y1 confirm: NPY-Y1 potentiators or agonists, confirmation, cell-based; shares compounds with NPY-Y1 PAM-ag; cell-based NPY-Y1 potentiator/agonist assay; activation, % at 3.6 µM; 280 tested, 20% active; AID 1546, 2009; in the data active means activation above about 45%;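 further: cells challenged with NPY at its EC10 plus isoproterenol stimulus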
NPY-Y2 counter: NPY-Y2 potentiators or agonists, counter-screen for NPY-Y1 potentiator project, cell-based, fluorescence. HEK293-CNG cells, membrane-potential fluorescence (FLIPR), 1536-well. activation, % at 3.6 µM. 280 tested, 20% active. shares compounds with NPY-Y1 PAM-ag. AID 1649, 2009; in the data active means activation above about 33%
NPY-Y1 agonist: NPY-Y1 direct agonists without NPY, confirmation, counter-screen for NPY-Y1 potentiator project, cell-based, fluorescence | shares compounds with NPY-Y1 PAM-ag | HEK293 Y1-CNGC, membrane potential fluorescence, agonist mode | activation, % at 3.6 µM | 280 tested, 50% active | AID 1697, 2009;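 active means percent activation above the mean of DMSO-only control wells plus 3 SD of those wells, cut at about 18% in these data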;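 further: cells challenged with isoproterenol plus Ro 20-1724 with no NPY in test wells; Y1 agonism lowers isoproterenol-driven cAMP and reduces probe fluorescence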
NPY-Y2 agonist: NPY-Y2 direct agonists without NPY, counter-screen for NPY-Y1 potentiator project, cell-based, fluorescence | shares compounds with NPY-Y1 PAM-ag | HEK293 Y2-CNGC, membrane potential fluorescence, agonist mode | activation, % at 3.6 µM | 280 tested, 67% active | AID 1698, 2009;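 active means activation above the solvent-only control wells' mean plus 3 SD, cut at about 11% in these data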;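 further: 0% = DMSO with isoproterenol and 100% = 40 nM NPY maximal response; agonism lowers cAMP so well fluorescence drops in active wells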
CNGC counter: CNGC cAMP sensor activity inhibitors, counter-screen for NPY-Y1 potentiator/agonist project, cell-based, HEK293-CNG parental, membrane potential fluorescence, Y1 set | inhibition, % at 3.6 µM | AID 1704, 2009 | shares compounds with NPY-Y1 PAM-ag | isoproterenol cAMP | 280 tested, 42% active;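 active means inhibition above the mean of stimulated solvent-only control wells plus 3 SD, cut at about 22% in these data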;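 further: 0% = isoproterenol-stimulated DMSO wells and 100% = unstimulated DMSO wells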
* marks the source's active call; other numbers are inactive results. Only some compounds are listed: those with a hit (about 1.8% of all), similar ones and a draw of the others.

How did COc1cc2c(cc1NC(=O)CN1C(=O)NC3(CCc4ccccc43)C1=O)oc1ccccc12 (stereo not given) do in these assays?
NPY Y1 blocker: -7; NPY-Y1 PAM-ag: 35*; NPY2 pot ag: 19; NPY-Y2 antag: -2; NPY-Y1 confirm: 62*; NPY-Y2 counter: 39*; NPY-Y1 agonist: 37*; NPY-Y2 agonist: 44*; CNGC counter: 45*

What do the screens show for `COCc1cc(C)nc(SCC[N+](C)(C)CC(=O)Nc2cccc(C(F)(F)F)c2)c1C#N`?
NPY Y1 blocker: -4; NPY-Y1 PAM-ag: 54*; NPY2 pot ag: -6; NPY-Y1 confirm: 22; NPY-Y2 counter: 12; NPY-Y1 agonist: 16; NPY-Y2 agonist: 6; CNGC counter: 4

Results for O=C(Nc1ccncc1)c1ccc2c(c1)C(=O)N(C1CCCCC1)C2=O ?
NPY Y1 blocker: -1; NPY-Y1 PAM-ag: 45*; NPY2 pot ag: 1; NPY-Y2 antag: 2; NPY-Y1 confirm: 2; NPY-Y2 counter: 17; NPY-Y1 agonist: 18*; NPY-Y2 agonist: 5; CNGC counter: 2

What do the screens show for `Cc1cc(C)nc(NC(=O)c2cc(Br)ccc2Cl)n1`?
NPY Y1 blocker: 0; NPY-Y1 PAM-ag: -41; NPY2 pot ag: -2

How did COc1ccc(CC(=O)Nc2ccc(C(C)=O)cc2)cc1 do in these assays?
NPY Y1 blocker: -9; NPY-Y1 PAM-ag: 37*; NPY2 pot ag: 14; NPY-Y1 confirm: 23; NPY-Y2 counter: 15; NPY-Y1 agonist: 33*; NPY-Y2 agonist: 35*; CNGC counter: 31*

Results for CN(Cc1ccno1)C(=O)CC1C(=O)NCCN1CC(c1ccccc1)c1ccccc1 (stereo not given) ?
NPY Y1 blocker: 1; NPY-Y1 PAM-ag: -1; NPY2 pot ag: -10

Results for COc1ccc(N=C2O/C(=C/c3sc(=S)n(CC4CCCO4)c3O)N=C2C#N)cc1 (stereo not given) ?
NPY-Y1 PAM-ag: 53*; NPY2 pot ag: 21; NPY-Y1 confirm: 42; NPY-Y2 counter: 45*; NPY-Y1 agonist: 22*; NPY-Y2 agonist: 48*; CNGC counter: 12

What do the screens show for `[O-]/C(=C(\C(=S)Nc1ccc(SC(F)F)cc1)[n+]1ccccc1)c1ccc(Cl)cc1Cl`?
NPY Y1 blocker: -7; NPY-Y1 PAM-ag: 37*; NPY2 pot ag: 21; NPY-Y1 confirm: 48*; NPY-Y2 counter: 26; NPY-Y1 agonist: 36*; NPY-Y2 agonist: 31*; CNGC counter: 47*

Results for CCOC(=O)Cn1c(-c2ccccc2)nc2ccccc2c1=O ?
NPY Y1 blocker: 5; NPY-Y1 PAM-ag: 5; NPY2 pot ag: -9; NPY-Y2 antag: 6

Results for Cn1nc(C(F)(F)F)c(-c2ccc(F)cc2)c1NC(=O)Nc1ccc(F)cc1 ?
NPY-Y1 PAM-ag: 48*; NPY2 pot ag: 38; NPY-Y1 confirm: 59*; NPY-Y2 counter: 45*; NPY-Y1 agonist: 58*; NPY-Y2 agonist: 52*; CNGC counter: 49*

Results for CCCc1nc(SC)[nH]c(=O)c1C ?
NPY-Y1 PAM-ag: 0; NPY2 pot ag: -4

Results for CCOC(=O)c1c(C)n(C)c2ccc(OCC(O)CN3CCN(C)CC3)cc12 (stereo not given) ?
NPY Y1 blocker: -3; NPY-Y1 PAM-ag: -13; NPY2 pot ag: 1; NPY-Y2 antag: 3

Screens from PubChem BioAssay.
